Shown are actives, neighbours in structure and some others; about 5.8% of the full set was active somewhere.
Pf Dd2 growth: inhibitors of Plasmodium falciparum Dd2 growth; P. falciparum Dd2 growth, SYBR Green, 72 h; hits give low values; activity change, % at 10 µM; 94,000 compounds, 2.3% hits; AID 1159554; in the data active = activity change below about -80%; inconclusive = no clear call, values can overlap the other calls
T cruzi growth-1: blocks T. cruzi growth in NIH3T3 culture | T. cruzi beta-gal in NIH3T3, GalScreen luminescence, 90 h | inhibition, % at 8.34 µM | 77,000 compounds, 5.9% hits;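 active = mean inhibition above about 93%, with at least 55% of replicates each passing it, limit read from the data, passing the limit was not always enough; inconclusive = only one of those two conditions holds; inactive = neither condition holds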
IDH1 mut inh: inhibitors of human IDH1 R132H; inhibition, % at 10 µM; 70,000 compounds, 0.18% hits; IDH1 R132H reductase, diaphorase/resazurin fluorescence, 60 min; O75874; in the data active = inhibition above about 34%; inconclusive = no clear call, values can overlap the other calls; inactive = below about 11%;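 also: 0% = DMSO and 100% = no enzyme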
Target sequence (O75874 whole entry R132H): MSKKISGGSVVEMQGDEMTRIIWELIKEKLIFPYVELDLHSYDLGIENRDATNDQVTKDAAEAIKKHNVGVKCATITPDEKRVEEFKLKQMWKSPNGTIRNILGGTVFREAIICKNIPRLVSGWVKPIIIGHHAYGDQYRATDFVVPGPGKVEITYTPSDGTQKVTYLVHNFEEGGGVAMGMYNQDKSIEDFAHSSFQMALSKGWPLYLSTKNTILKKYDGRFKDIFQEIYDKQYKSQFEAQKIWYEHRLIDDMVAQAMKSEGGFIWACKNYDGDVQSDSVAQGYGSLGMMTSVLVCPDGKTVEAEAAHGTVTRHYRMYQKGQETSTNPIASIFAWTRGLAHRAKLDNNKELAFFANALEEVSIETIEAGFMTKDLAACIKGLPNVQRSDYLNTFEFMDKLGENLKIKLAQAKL
GASC1 inh: blocks human GASC-1 (KDM4C) demethylase activity | AID 720574 | GST-KDM4C 2-372, H3K9me3 peptide, LANCE TR-FRET | Q9H3R0 | 96,000 compounds, 0.15% hits | inhibition, % at 12.5 µM;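 active = mean replicate inhibition above about 25%, with at least 55% of replicates also reaching it, limit read from the data, passing the limit was not always enough; inconclusive = only one of those two conditions met; inactive = neither condition met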
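Material: GST-tagged GASC-1 (JMJD2C) catalytic fragment, aa 2-372 / Quantity: enzyme final amount 10 nM / Medium: HEPES buffer, pH 7.5, plus ascorbate / Doses: one test concentration per compound / Incubation: 30 min reaction, 60 min detection, RT / Measured by: LANCE TR-FRET / Read-out: inhibition from TR-FRET ratio decrease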
T cruzi growth-2: Trypanosoma cruzi proliferation inhibition; AID 651739; shares compounds with T cruzi growth-1; inhibition, % at 8.35 µM; 5,600 compounds, 72% hits; T. cruzi beta-gal in NIH3T3, GalScreen luminescence, 90 h;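 active = mean replicate inhibition above about 95% and at least 55% of replicates individually reaching it, limit read from the data; inconclusive = only one of the two criteria is met; inactive = neither criterion is met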
T cruzi growth-3: inhibitors of T. cruzi proliferation. AID 651740. T. cruzi beta-gal in NIH3T3, GalScreen luminescence, 90 h. 5,600 compounds, 21% hits. inhibition, % at 2.09 µM. shares compounds with T cruzi growth-1;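 active = mean inhibition above about 95%, with at least 55% of replicates also reaching it, limit read from the data; inconclusive = meets just one of the two conditions; inactive = meets neither condition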;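 also: plate controls were neutral control median for no effect and positive control median for full effect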
NIH3T3 tox: NIH/3T3 (mouse) viability loss. shares compounds with T cruzi growth-1. NIH/3T3 viability, CellTiter-Glo ATP luminescence, 90 h. cytotoxicity (signal decrease), % at 8.35 µM. 5,600 compounds, 14% hits;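 active = mean signal decrease across replicates above about 35% based on untreated-well scatter, with enough replicates individually passing, limit read from the data; inconclusive = no rule stated though some were filed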;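 also: 0% = median of neutral control wells and 100% = median of positive control wells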
3T3 cytotox 2: kills mouse NIH/3T3 fibroblasts; NIH/3T3 viability, CellTiter-Glo ATP luminescence, 90 h; inhibition, % at 24.9 µM; AID 651744; shares compounds with T cruzi growth-1; 5,600 compounds, 56% hits;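 active = mean loss of cell viability signal at or above a set limit, and enough replicates individually reaching it; inconclusive = meets only the mean limit or only the replicate share; inactive = meets neither condition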;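 also: 0% = median of neutral control wells and 100% = median of positive control wells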
* hit, by the source's call; ? = inconclusive; · = no result shown.

SMILES	Pf Dd2 growth	T cruzi growth-1	IDH1 mut inh	GASC1 inh	T cruzi growth-2	T cruzi growth-3	NIH3T3 tox	3T3 cytotox 2
CC(C)NC(=O)N1CCCCN2[C@H](CO)[C@H](c3ccc(C#Cc4ccccc4F)cc3)[C@@H]2C1	6	96*	·	-3	110*	62	42*	77*
CC(C)Oc1ccccc1NC(=O)CSc1nnc(-c2ccccc2Cl)o1	·	·	0	·	·	·	·	·
COc1ccc(C(=O)O[C@H]2CC(C)=CCC3(C)CC[C@@](O)(C(C)C)[C@H]23)cc1 (some centres not stated)	·	·	0	·	·	·	·	·
Cc1ccc(-c2ccc3c(c2)O[C@@H](CN(C)Cc2cccnc2)[C@H](C)CN([C@H](C)CO)S3(=O)=O)cc1	-78	118*	9	-1	?	104*	80*	102*
C[C@@H]1CN([C@@H](C)CO)S(=O)(=O)c2ccc(-c3ccncc3)cc2O[C@@H]1CN(C)Cc1ccc(Oc2ccccc2)cc1	-84*	?	0	1	99*	108*	74*	74*
COc1ccc(S(=O)(=O)Nc2ccc3c(c2)C(=O)N([C@H](C)CO)C[C@@H](C)[C@H](CN(C)S(=O)(=O)c2ccc(F)cc2)OCCCC[C@@H](C)O3)cc1	-69	105*	3	-3	105*	59	11	13
C[C@H]1CCCCO[C@@H](CN(C)C(=O)Nc2ccc3c(c2)OCO3)[C@@H](C)CN([C@@H](C)CO)C(=O)c2cc(NC(=O)Cc3ccccc3)ccc2O1	-60	?	0	1	103*	11	6	-9
COc1ccc(C(=O)N(Cc2nc(-c3ccc(Cl)cc3)no2)C(C)C)cc1[N+](=O)[O-]	·	·	0	·	·	·	·	·
Cc1noc(C)c1S(=O)(=O)Nc1ccc2c(c1)C(=O)N([C@H](C)CO)C[C@H](C)[C@H](CN(C)Cc1ccc(C(F)(F)F)cc1)OCCCC[C@H](C)O2	-64	101*	·	8	97*	105*	29	105*
CC(C)NC(=O)N1[C@H](C#N)[C@@H](c2ccc(C#CC3CCCC3)cc2)[C@H]1CO	-9	102*	-1	-1	102*	97*	6	37*
C[C@@H]1CCCCO[C@H](CN(C)C(=O)CCC(F)(F)F)[C@@H](C)CN([C@H](C)CO)C(=O)c2cc(NS(=O)(=O)c3ccc(Cl)cc3)ccc2O1	-22	88	·	5	·	·	·	·
COc1ccc(C)cc1NC(=O)C1CCCN(S(=O)(=O)c2ccc(C)cc2)C1 (configuration not stated)	·	·	0	·	·	·	·	·
COc1ccccc1CNC(=O)C[C@@H]1CC[C@@H](NC(C)=O)[C@H](CO)O1	-15	?	0	-1	4	-24	-15	3
CCC(Sc1ccccn1)C(=O)Nc1ccc(Br)cc1 (configuration not stated)	·	·	1	·	·	·	·	·
C[C@@H]1CCCCO[C@H](CN(C)C(=O)Nc2ccc(F)cc2)[C@@H](C)CN([C@H](C)CO)C(=O)c2cc(NC(=O)Nc3cccc4ccccc34)ccc2O1	-23	72	·	-1	·	·	·	·
O=C(CSc1nnnn1-c1ccccc1)Nc1ccc(Cl)c(C(=O)O)c1	·	·	0	·	·	·	·	·
CC(=O)N(C)C[C@H]1Oc2cc(C#Cc3cccc(F)c3)ccc2S(=O)(=O)N([C@H](C)CO)C[C@@H]1C	-31	64	0	-3	·	·	·	·
Cc1ccc(-c2ccc([C@@H]3[C@@H](CO)N4CCCCN(S(=O)(=O)c5cccc(C)c5)C[C@H]34)cc2)cc1	-24	107*	·	·	101*	115*	54*	104*
Cc1ccc(-c2ccc3c(c2)O[C@H](CN(C)Cc2ccncc2)[C@@H](C)CN([C@H](C)CO)S3(=O)=O)cc1	-90*	122*	0	0	99*	103*	75*	105*
CC=Cc1ccc2n(c1=O)C[C@@H]1[C@@H](CO)[C@H](C(=O)N3CCc4ccccc4C3)[C@H]2N1CCC (mixture of isomers)	-2	103*	·	1	30	-13	0	10
O=C(Cn1cnc2ccccc2c1=O)Nc1ccc2c(c1)Cc1ccccc1-2	·	·	0	·	·	·	·	·

Assay outcomes from PubChem.
